Assay results reported in ChEMBL document CHEMBL4354797, “Novel Pyrazolo[4,3- d]pyrimidine as Potent and Orally Active Inducible Nitric Oxide Synthase (iNOS) Dimerization Inhibitor with Efficacy in Rheumatoid Arthritis Mouse Model” (J Med Chem, 2019).
Activity calls are given as the source filed them. The calls are words filed in the database; no cut-off is given here.

Test system: RAW264.7
Assay: Antiinflammatory activity in mouse RAW264.7 cells assessed as inhibition of LPS-induced NO production at 10 uM preincubated for 1 hr followed by LPS addition and measured after 24 hrs by Griess reagent-based assay relative to control
Format: functional
How it was run: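 RAW 264.7 cells pretreated with compound for 1 h, then LPS 1 µg/mL for 24 h. Single-point inhibition at 10 µM. IC50 by regression of inhibition over several concentrations. At least three independent experiments.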

SMILES | inhibition at 10 µM | inhibition
CCCc1nn(C)c2c(Nc3ccc(C(=O)N4CCN(CC)CC4)cc3)nc(-c3cc(OC)c(OC)c(OC)c3)nc12 | 27.6% | –
CCCc1nn(C)c2c(N(C)C)nc(/C=C/c3cc(OC)c(OC)c(OC)c3)nc12 | 82.1% | –
CCCc1nn(C)c2c(NCc3ccc(OC)cc3)nc(/C=C/c3cc(OC)c(OC)c(OC)c3)nc12 | 73.1% | –
CCCc1nn(C)c2c(NCCc3cccc(Cl)c3)nc(/C=C/c3cc(OC)c(OC)c(OC)c3)nc12 | 80% | –
CCCc1nn(C)c2c(Nc3cccc(C(F)(F)F)c3)nc(/C=C/c3ccco3)nc12 | 8.9% | –
CCCc1nn(C)c2c(Nc3ccc(C(=O)NC(C)(C)C)cc3)nc(/C=C/c3cc(OC)c(OC)c(OC)c3)nc12 | 10.6% | –
CCCc1nn(C)c2c(NCCc3ccccc3)nc(-c3cc(OC)c(OC)c(OC)c3)nc12 | 20.2% | –
CCCc1nn(C)c2c(N(C)C)nc(/C=C/c3ccccc3)nc12 | 27.1% | –
CCCc1nn(C)c2c(Nc3cccc(C)c3)nc(/C=C/c3ccccc3)nc12 | 15.3% | –
CCCc1nn(C)c2c(NCc3ccc(Cl)cc3)nc(/C=C/c3ccccc3)nc12 | 24.2% | –
CCCc1nn(C)c2c(NCc3ccco3)nc(/C=C/c3cc(OC)c(OC)c(OC)c3)nc12 | 62.1% | –
CCCc1nn(C)c2c(Nc3ccc(Br)cc3)nc(/C=C/c3cc(OC)c(OC)c(OC)c3)nc12 | 33% | –
CCCc1nn(C)c2c(N3CCOCC3)nc(-c3cc(OC)c(OC)c(OC)c3)nc12 | 5.2% | –
CCCc1nn(C)c2c(Nc3ccccc3)nc(-c3cc(OC)c(OC)c(OC)c3)nc12 | 22.2% | –
CCCc1nn(C)c2c(NCCc3ccccc3F)nc(/C=C/c3cc(OC)c(OC)c(OC)c3)nc12 | 85% | –
CCCc1nn(C)c2c(NC)nc(-c3cc(OC)c(OC)c(OC)c3)nc12 | 21.6% | –
CCCc1nn(C)c2c(Nc3ccccc3Br)nc(/C=C/c3cc(OC)c(OC)c(OC)c3)nc12 | 38.5% | –
CCCc1nn(C)c2c(NCc3ccc(Br)cc3)nc(/C=C/c3ccco3)nc12 | 40.6% | –
CCCc1nn(C)c2c(N3CCCCC3)nc(/C=C/c3ccccc3)nc12 | 7.7% | –
CCCc1nn(C)c2c(NCCc3ccccc3Cl)nc(/C=C/c3ccccc3)nc12 | 14.3% | –
CCCc1nn(C)c2c(NCCc3ccccc3Cl)nc(/C=C/c3cc(OC)c(OC)c(OC)c3)nc12 | 46.9% | –
CCCc1nn(C)c2c(NCCc3ccccc3)nc(/C=C/c3cc(OC)c(OC)c(OC)c3)nc12 | 86.1% | –
CCCc1nn(C)c2c(NCc3cccc(OC)c3)nc(/C=C/c3ccco3)nc12 | 35.6% | –
CCCc1nn(C)c2c(N3CCN(CC)CC3)nc(/C=C/c3cc(OC)c(OC)c(OC)c3)nc12 | 28.3% | –
CCCc1nn(C)c2c(Nc3ccc(OC(F)(F)F)cc3)nc(/C=C/c3cc(OC)c(OC)c(OC)c3)nc12 | 16.4% | –
CCCc1nn(C)c2c(Nc3ccc(C(=O)OC)cc3)nc(/C=C/c3ccccc3)nc12 | 42.4% | –
CCCc1nn(C)c2c(NCc3ccc(C(F)(F)F)cc3)nc(/C=C/c3cc(OC)c(OC)c(OC)c3)nc12 | 54.6% | –

SMILES | inhibition at 10 µM | inhibition
CCCc1nn(C)c2c(NCc3ccc(Br)cc3)nc(/C=C/c3cc(OC)c(OC)c(OC)c3)nc12 | 53.9% | –
CCCc1nn(C)c2c(N3CCOCC3)nc(/C=C/c3ccccc3)nc12 | 10.2% | –
CCCc1nn(C)c2c(N3CCCCC3)nc(/C=C/c3cc(OC)c(OC)c(OC)c3)nc12 | 16.3% | –
CCCc1nn(C)c2c(NCc3ccc(OC)cc3)nc(/C=C/c3ccco3)nc12 | 43.8% | –
CCCCNC(=O)c1ccc(Nc2nc(/C=C/c3cc(OC)c(OC)c(OC)c3)nc3c(CCC)nn(C)c23)cc1 | 35.9% | –
CCCc1nn(C)c2c(NC(C)C)nc(/C=C/c3ccco3)nc12 | 37.7% | –
CCCc1nn(C)c2c(Nc3cccc(C(F)(F)F)c3)nc(/C=C/c3cc(OC)c(OC)c(OC)c3)nc12 | 38.2% | –
CCCc1nn(C)c2c(NCCc3ccccc3F)nc(/C=C/c3ccccc3)nc12 | 43.9% | –
CCCc1nn(C)c2c(N3CCCC3)nc(/C=C/c3cc(OC)c(OC)c(OC)c3)nc12 | 15.5% | –
CCCc1nn(C)c2c(Nc3cccc(C(F)(F)F)c3)nc(-c3cc(OC)c(OC)c(OC)c3)nc12 | – | inactive
CCCc1nn(C)c2c(Nc3ccc(C(=O)OC)cc3)nc(/C=C/c3cc(OC)c(OC)c(OC)c3)nc12 | 10.3% | –
CCCc1nn(C)c2c(Nc3ccc(OC)cc3)nc(/C=C/c3cc(OC)c(OC)c(OC)c3)nc12 | 63.2% | –
CCCc1nn(C)c2c(Nc3ccc(C(=O)OC)cc3)nc(-c3cc(OC)c(OC)c(OC)c3)nc12 | 17.3% | –
CCCc1nn(C)c2c(N(C)C)nc(-c3cc(OC)c(OC)c(OC)c3)nc12 | 21.2% | –
CCCc1nn(C)c2c(Nc3ccccc3)nc(/C=C/c3cc(OC)c(OC)c(OC)c3)nc12 | 48.1% | –
CCCc1nn(C)c2c(NCc3ccccc3Cl)nc(/C=C/c3cc(OC)c(OC)c(OC)c3)nc12 | 90% | –
CCCc1nn(C)c2c(N3CCCCC3)nc(-c3cc(OC)c(OC)c(OC)c3)nc12 | 7.6% | –
CCCc1nn(C)c2c(NCc3ccc(F)cc3)nc(/C=C/c3cc(OC)c(OC)c(OC)c3)nc12 | 69.7% | –
CCCc1nn(C)c2c(NCc3ccccc3Cl)nc(/C=C/c3ccco3)nc12 | 54.8% | –
CCCc1nn(C)c2c(N3CCN(CC)CC3)nc(/C=C/c3ccccc3)nc12 | 10.2% | –
CCCc1nn(C)c2c(NCc3ccc(Cl)cc3)nc(/C=C/c3cc(OC)c(OC)c(OC)c3)nc12 | 67.2% | –
CCCc1nn(C)c2c(NCc3ccco3)nc(/C=C/c3ccco3)nc12 | 52.3% | –
CCCc1nn(C)c2c(Nc3cccc(C(F)(F)F)c3)nc(/C=C/c3ccccc3)nc12 | 14.6% | –
CCCc1nn(C)c2c(N3CCCC3)nc(/C=C/c3ccccc3)nc12 | 6.3% | –
CCCc1nn(C)c2c(NCCc3ccc(Cl)cc3)nc(/C=C/c3ccccc3)nc12 | 10.7% | –
CCCc1nn(C)c2c(Nc3ccccc3C)nc(/C=C/c3cc(OC)c(OC)c(OC)c3)nc12 | 54.4% | –
CCCc1nn(C)c2c(NCCc3ccc(OC)cc3)nc(/C=C/c3ccccc3)nc12 | 48% | –

SMILES | inhibition at 10 µM | inhibition
CCCCNC(=O)c1ccc(Nc2nc(-c3cc(OC)c(OC)c(OC)c3)nc3c(CCC)nn(C)c23)cc1 | – | inactive
CCCc1nn(C)c2c(Nc3cccc(Br)c3)nc(/C=C/c3cc(OC)c(OC)c(OC)c3)nc12 | 31% | –
CCCc1nn(C)c2c(NCCCN3CCOCC3)nc(/C=C/c3ccccc3)nc12 | 42.4% | –
CCCc1nn(C)c2c(Nc3cccc(C)c3)nc(/C=C/c3cc(OC)c(OC)c(OC)c3)nc12 | 25.8% | –
CCCc1nn(C)c2c(Nc3cccc(C)c3)nc(/C=C/c3ccco3)nc12 | 8.9% | –
CCCc1nn(C)c2c(NCc3cccc(OC)c3)nc(/C=C/c3cc(OC)c(OC)c(OC)c3)nc12 | 70.9% | –
CCCc1nn(C)c2c(NCCc3ccc(OC)cc3)nc(-c3cc(OC)c(OC)c(OC)c3)nc12 | 10.2% | –
CCCc1nn(C)c2c(N(C)C)nc(/C=C/c3ccco3)nc12 | 30.6% | –
CCCc1nn(C)c2c(Nc3ccc(Cl)cc3)nc(/C=C/c3cc(OC)c(OC)c(OC)c3)nc12 | 25.3% | –
CCCc1nn(C)c2c(NCc3ccccc3OC)nc(/C=C/c3ccco3)nc12 | 38.4% | –
CCCc1nn(C)c2c(NCCc3ccccc3F)nc(/C=C/c3ccco3)nc12 | 73% | –
CCCc1nn(C)c2c(NCCc3ccc(O)cc3)nc(/C=C/c3cc(OC)c(OC)c(OC)c3)nc12 | 15% | –
CCCc1nn(C)c2c(Nc3ccc(C(=O)N4CCN(CC)CC4)cc3)nc(/C=C/c3cc(OC)c(OC)c(OC)c3)nc12 | 15.4% | –
CCCc1nn(C)c2c(NCCc3ccccc3)nc(/C=C/c3ccccc3)nc12 | 48.6% | –
CCCc1nn(C)c2c(NCCc3ccccc3)nc(/C=C/c3ccco3)nc12 | 36.4% | –
CCCc1nn(C)c2c(Nc3ccc(C(=O)O)cc3)nc(/C=C/c3cc(OC)c(OC)c(OC)c3)nc12 | 15.3% | –
CCCc1nn(C)c2c(Nc3ccc(C(F)(F)F)cc3)nc(/C=C/c3cc(OC)c(OC)c(OC)c3)nc12 | 37.8% | –
CCCc1nn(C)c2c(NCCc3ccc(Cl)cc3)nc(-c3cc(OC)c(OC)c(OC)c3)nc12 | 22.2% | –
CCCc1nn(C)c2c(NCCc3ccccc3Cl)nc(/C=C/c3ccco3)nc12 | 70.8% | –
CCCc1nn(C)c2c(NCc3ccc(F)cc3)nc(/C=C/c3ccco3)nc12 | 50.7% | –
CCCc1nn(C)c2c(N3CCOCC3)nc(/C=C/c3cc(OC)c(OC)c(OC)c3)nc12 | 81% | –
CCCc1nn(C)c2c(NC(C)CC)nc(/C=C/c3cc(OC)c(OC)c(OC)c3)nc12 (centres undefined) | 75% | –
CCCc1nn(C)c2c(Nc3ccc(F)c(C(F)(F)F)c3)nc(/C=C/c3cc(OC)c(OC)c(OC)c3)nc12 | 82.6% | –
CCCc1nn(C)c2c(NCc3ccc(C(F)(F)F)cc3)nc(/C=C/c3ccco3)nc12 | 50.2% | –
CCCc1nn(C)c2c(Nc3cccc(C)c3)nc(-c3cc(OC)c(OC)c(OC)c3)nc12 | – | inactive
